# Results collected from several papers.
# Target: Serine/threonine-protein kinase 25 (STK25, Homo sapiens, UniProt O00506)
Structure (SMILES),observed,method,concentration,remaining binding [%]
Cc1cnn2ncc(-c3ccnc(N(C)C)n3)c2c1,binding,,1 µM,100
CNC(=O)[C@@H]1CC[C@@H](n2c(-c3ccc4cnccc4c3)nc3ccc(C(=O)NCc4cccc(C(N)=O)c4)cc32)C1,binding,competition with immobilised ligand,1 µM,100
CCCOc1ccc([C@H]2[C@H](C(=O)O)[C@@H](c3ccc4c(c3)OCO4)CN2CC(=O)Nc2c(CC)cccc2CC)cc1,cell-free assay,competition with immobilised ligand,1 µM,100
C[C@@H]1CCN(c2nccc(-c3cnn4ncccc34)n2)C1,binding,,1 µM,100
CCS(=O)(=O)c1cc2cc(C[C@@](O)(CC(C)(C)c3ccc(F)cc3C(N)=O)C(F)(F)F)[nH]c2cn1,cell-free assay,competition with immobilised ligand,1 µM,87
COc1ccnn2ncc(-c3ccnc(N(C)C)n3)c12,binding,,1 µM,100
CCN1CCN(Cc2ccc(C(=O)Nc3ccc(C)c(Oc4ccc5c(c4)CC(=O)N5)c3)cc2C(F)(F)F)CC1,binding,competition with immobilised ligand,1 µM,100
CCC(=O)N[C@H]1CC[C@@H](C(=O)N(C)c2ccc(-c3nc4ccccc4o3)cc2)C1,cell-free assay,competition with immobilised ligand,1 µM,100
CN(c1nccc(-c2cnn3ncccc23)n1)C1CC1,binding,,1 µM,100
O=C(NCCCN1CCOCC1)c1ccc(Nc2ncc(Cl)c(-c3ccc(Cl)s3)n2)cc1,binding,competition with immobilised ligand,1 µM,89
c1cncc(-c2cccc(Nc3nccc(NC4CCCCC4)n3)c2)c1,binding,competition with immobilised ligand,10 µM,100
COc1cnc(Nc2cccc(S(N)(=O)=O)c2)nc1N1CCN(c2ccccc2)C(=O)C1,binding,competition with immobilised ligand,1 µM,100
Cc1cnc(Nc2ccc(C(=O)N3CCC(N4CCCC4)CC3)cc2)nc1-c1cc2ccccc2s1,binding,competition with immobilised ligand,1 µM,21
N#CC1(c2ccccn2)CCN(Cc2cc(C(=O)N3CCCC3)c(=O)n3ccccc23)CC1,cell-free assay,competition with immobilised ligand,1 µM,97
CN(CCCC(F)(F)F)c1nccc(-c2cnn3ncccc23)n1,binding,,1 µM,100
O=C(Nc1c[nH]nc1C(=O)NC1CCNCC1)c1cc(F)cc(F)c1,binding,competition with immobilised ligand,1 µM,85
c1ccc(N2CCN(Cc3nc4ccccc4[nH]3)CC2)nc1,binding,competition with immobilised ligand,1 µM,94
N[C@@H]1CCN(c2nccc(-c3cnn4ncccc34)n2)C1,binding,,1 µM,100
CCCCN(CCCC)C(=O)CN1C[C@H](c2cc(OC)c3c(c2)OCO3)[C@@H](C(=O)O)[C@@H]1CC(C)(C)CCC,cell-free assay,competition with immobilised ligand,1 µM,100
O=C(c1ccc(Nc2ncc(Cl)c(-c3cc4ccccc4s3)n2)cc1)N1CCC(N2CCCC2)CC1,binding,competition with immobilised ligand,1 µM,32
C=CC(=O)N1CCC(C(=O)NCC(=O)N2CCN(c3nc(-c4cnc(N)nc4C(F)F)nc(N4CCOCC4)n3)CC2)CC1,binding,competition with immobilised ligand,1 µM,96
